In PMC5198934 (Saudi Journal of Biological Sciences, 2015):
Converted amounts (≈) assume the structure as drawn.

Assays:
[1] = ABTS radical scavenging assay; conditions: 10 min, absorbance at 734 nm, triplicate, mean ± SD
How it was run: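 ABTS•+ formed from 7 mM ABTS in water plus 2.45 mM potassium persulfate, kept dark at room temperature 12–16 h, then diluted in methanol to A734 0.70 ± 0.02 at 30 °C. Methanolic compound dilutions (20 µL) added to 180 µL radical, 10 min in dark, A734. Controls: methanol blank, ascorbic acid reference. Fresh radical each run. Triplicate. % scavenging versus blank gives IC50.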

[2] = SRB cytotoxicity assay, MDCK cells; assay type: cell-based, canine; conditions: dog
How it was run: (§1)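 HeLa cells were grown in DMEM; CaSki and MDCK in RPMI-1640. All media had 10% FBS and 1% antibiotic–antimycotic, at 37 °C, 5% CO2. Cells seeded at 5×10^3/well overnight, triplicate, then given four concentrations for 48 h. Untreated cells served as control. SRB staining: ice-cold 70% acetone fixation, 0.4% SRB, Tris solubilisation, A540. IC50 from cancer lines, CC50 from MDCK, TI derived.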

[3] = FRAP assay; conditions: for FRAP (10 μg/mL): absorbance at 593 nm, 30 min, triplicate
How it was run: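 Working reagent: 300 mM acetate buffer pH 3.6, 10 mM TPTZ in 40 mM HCl, and 20 mM FeCl3·6H2O, mixed 10:1:1 and warmed to 37 °C. Methanolic samples reacted 30 min. Ascorbic acid in water used as standard, methanol as blank. Fe²⁺–TPTZ complex read at 593 nm. Triplicate, mean reported.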

[4] = test system: Caski cancer cell; experiment: SRB anticancer assay, Caski cells; assay type: cell-based
How it was run: as §1

[5] = DPPH radical scavenging assay; conditions: 30 min, absorbance at 517 nm, triplicate, mean ± SD
How it was run: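 DPPH dissolved in methanol (180 µL) mixed with 20 µL methanolic compound solutions at 0.1, 1, 10 and 100 μg/mL. Mixture shaken, held 30 min at room temperature in dark, A517. Controls: methanol blank, ascorbic acid positive. Triplicate. % scavenging = (A blank − A test)/A blank × 100; IC50 from concentration–scavenging plot.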

[6] = test system: Hela cancer cell; experiment: SRB anticancer assay, Hela cells; assay type: cell-based, Human
How it was run: as §1

IC50 ABTS [1]	IC50 ([4]; Homo sapiens, Ca-Ski, 48 h, read-out: IC50 Caski)	IC50 DPPH [5]	IC50 ([6]; Homo sapiens, HeLa, 48 h, read-out: IC50 Hela)	Compound	CC50 at 48 h [2]	FRAP (10 μg/mL) [3]	TI (therapeutic index) ([4]; CC50 MDCK / IC50 Caski)	TI (therapeutic index) ([6]; CC50 MDCK / IC50 Hela)	FRAP absorption value ([3]; Fe3+ reducing power)
86.29 ± 2.11 µg/mL	5.64 ± 0.11 µg/mL	33.16 ± 1.60 µg/mL	4.5 ± 0.08 µg/mL	COc1ccc2cc3[n+](cc2c1OC)CCc1cc2c(cc1-3)OCO2 [Berberine]	113.8 ± 0.51 µg/mL	0.001 ± 0.66	20.17	25.29	–
4.760 ± 0.05 µg/mL (≈ 27 µM)	–	10.75 ± 0.66 µg/mL (≈ 61 µM)	–	O=C1O[C@H]([C@@H](O)CO)C(O)=C1O [Ascorbic acid]	–	2.140 ± 0.78	–	–	2.140 nm
